Values after ≈ are worked out from the molar mass of the structure shown. Active and inactive are the calls of the source. The calls are words filed in the database; no cut-off is given here.
Columns and labels:
Haemophilus influenzae [1] = assay: Antimicrobial activity against nontypeable Haemophilus influenzae isolate 2019 expressing GFP isolated from patient with COPD assessed as maximal doubling time at 0.25 ug/mL using flow cell culture after 24 hrs; assay type: functional, organism-based
Haemophilus influenzae [2] = assay: Antimicrobial activity against nontypeable Haemophilus influenzae isolate 2019 expressing GFP isolated from patient with COPD assessed as growth inhibition at 0.25 ug/mL using static culture after 24 hrs; assay type: functional, organism-based
Haemophilus influenzae [3] = assay: Antimicrobial activity against nontypeable Haemophilus influenzae isolate 2019 expressing GFP isolated from patient with COPD by […] assay; assay type: functional, organism-based
In short: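 MIC for strain 2019 carrying pRSM2211 determined by CLSI broth microdilution and Etest, performed by a hospital clinical microbiology laboratory.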

Haemophilus influenzae [4] = assay: Antimicrobial activity against nontypeable Haemophilus influenzae isolate 2019 expressing GFP isolated from patient with COPD assessed as inhibition biofilm formation at 0.25 ug/mL after 2 days; assay type: functional, organism-based
In short: (§1)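 Flow cell: GFPmut3-expressing strain 2019 (kanamycin selection before inoculation) grown under a glass coverslip at 37°C. Medium was 1% BHI with NAD and hemin (1% final) in 150 mM NaCl, flowing at 0.08 ml/min, with or without antibiotic. Established-biofilm arm: no drug days 0–2, then drug days 2–4. Confocal imaging; biomass and maximal thickness by COMSTAT; n = 3.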

Haemophilus influenzae [5] = assay: Antimicrobial activity against nontypeable Haemophilus influenzae isolate 2019 expressing GFP isolated from patient with COPD assessed as decrease in biofilm formation at 8 ug/mL after 2 days; assay type: functional, organism-based; in short: as §1
Haemophilus influenzae [6] = assay: Antimicrobial activity against nontypeable Haemophilus influenzae isolate 2019 expressing GFP isolated from patient with COPD assessed as decrease in biomass of biofilm at 16 ug/mL after 2 days; assay type: functional, organism-based; in short: as §1
Haemophilus influenzae [7] = assay: Antimicrobial activity against nontypeable Haemophilus influenzae isolate 2019 expressing GFP isolated from patient with COPD assessed as decrease in maximal thickness of biofilm at 16 ug/mL after 2 days; assay type: functional, organism-based; in short: as §1
Haemophilus influenzae [8] = assay: Antimicrobial activity against nontypeable Haemophilus influenzae isolate 2019 expressing GFP isolated from patient with COPD assessed as decrease in biomass of biofilm at 0.25 ug/mL after 2 days; assay type: functional, organism-based; in short: as §1
Haemophilus influenzae [9] = assay: Antimicrobial activity against nontypeable Haemophilus influenzae isolate 2019 expressing GFP isolated from patient with COPD assessed as decrease in maximal thickness of biofilm at 0.25 ug/mL after 2 days; assay type: functional, organism-based; in short: as §1
Haemophilus influenzae [10] = assay: Antimicrobial activity against nontypeable Haemophilus influenzae isolate 2019 expressing GFP isolated from patient with COPD assessed as decrease in biomass of biofilm at 0.25 ug/mL after 4 days; assay type: functional, organism-based; in short: as §1
Haemophilus influenzae [11] = assay: Antimicrobial activity against nontypeable Haemophilus influenzae isolate 2019 expressing GFP isolated from patient with COPD assessed as decrease in maximal thickness of biofilm at 0.25 ug/mL after 4 days; assay type: functional, organism-based; in short: as §1
Haemophilus influenzae [12] = assay: Antimicrobial activity against nontypeable Haemophilus influenzae isolate 2019 expressing GFP isolated from patient with COPD assessed as decrease in biomass of 2 days established biofilm measured on day 4 using flow cell culture; assay type: functional, organism-based; in short: as §1
Haemophilus influenzae [13] = assay: Antimicrobial activity against nontypeable Haemophilus influenzae isolate 2019 expressing GFP isolated from patient with COPD assessed as maximal doubling time at 0.125 ug/mL using flow cell culture after 24 hrs; assay type: functional
In short: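 Growth curves: overnight strain 2019 culture, 1 ml diluted into 24 ml supplemented BHI (starting OD600 <0.050), antibiotic 0.03–2 μg/ml. Shaken at 37°C, OD600 read hourly. Maximal doubling time taken from the curves. Also repeated in flow-cell medium (1% supplemented BHI in 150 mM NaCl).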

Haemophilus influenzae [14] = assay: Antimicrobial activity against nontypeable Haemophilus influenzae isolate 2019 expressing GFP isolated from patient with COPD assessed as growth inhibition at 0.125 ug/mL […]; assay type: functional, organism-based
Haemophilus influenzae [15] = assay: Antimicrobial activity against nontypeable Haemophilus influenzae isolate 2019 expressing GFP isolated from patient with COPD by broth microdilution method; assay type: functional
In short: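 MIC for strain 2019 carrying pRSM2211, by CLSI broth microdilution, done in a clinical microbiology laboratory.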

Haemophilus influenzae [16] = assay: Antimicrobial activity against nontypeable Haemophilus influenzae isolate 2019 expressing GFP isolated from patient with COPD assessed as decrease biofilm formation at 0.125 ug/mL after 2 days using flow cell culture relative to control; assay type: functional, organism-based
In short: (§2)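 Flow cell: GFPmut3-expressing strain 2019 (pRSM2211, kanamycin selection before inoculation) attached under a glass coverslip. Medium: 1% BHI with NAD and hemin ([…]) in 150 mM NaCl, 0.08 ml/min flow, 37°C. Antibiotic at 0.125 μg/ml, either from inoculation or added after 2 days. Confocal imaging; biomass and maximal thickness by COMSTAT (n = 3).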

Haemophilus influenzae [17] = assay: Antimicrobial activity against nontypeable Haemophilus influenzae isolate 2019 expressing GFP isolated from patient with COPD assessed as decrease biomass of biofilm at 0.125 ug/mL after 2 days using flow cell culture relative to control; assay type: functional, organism-based; in short: as §2
Haemophilus influenzae [18] = assay: Antimicrobial activity against nontypeable Haemophilus influenzae isolate 2019 expressing GFP isolated from patient with COPD assessed as decrease maximal thickness of biofilm at 0.125 ug/mL after 2 days using flow cell culture relative to control; assay type: functional, organism-based; in short: as §2
Haemophilus influenzae [19] = assay: Antimicrobial activity against nontypeable Haemophilus influenzae isolate 2019 expressing GFP isolated from patient with COPD assessed as decrease in biomass of biofilm in 2 days established biofilm at 0.125 ug/mL after 4 days using flow cell culture; assay type: functional, organism-based; in short: as §2
Haemophilus influenzae [20] = assay: Antimicrobial activity against nontypeable Haemophilus influenzae isolate 2019 expressing GFP isolated from patient with COPD assessed as decrease in maximum thickness of biofilm in 2 days established biofilm at 0.125 ug/mL after 4 days using flow cell culture; assay type: functional, organism-based; in short: as §2
Haemophilus influenzae [21] = assay: Antimicrobial activity against nontypeable Haemophilus influenzae isolate 2019 expressing GFP isolated from patient with COPD assessed as decrease in biomass of biofilm at 0.125 ug/mL incubated for 2 days measured after day 4 using flow cell culture; assay type: functional, organism-based; in short: as §2
Haemophilus influenzae [22] = assay: Antimicrobial activity against nontypeable Haemophilus influenzae isolate 2019 expressing GFP isolated from patient with COPD assessed as decrease in maximal thickness of biofilm at 0.125 ug/mL incubated for 2 days measured after days 4 using flow cell culture; assay type: functional, organism-based; in short: as §2
Haemophilus influenzae [23] = assay: Antimicrobial activity against nontypeable Haemophilus influenzae isolate 2019 expressing GFP isolated from patient with COPD assessed as decrease in biofilm formation at 0.125 ug/mL treated for 4 days measured on day 2 to 4 using flow cell culture; assay type: functional, organism-based; in short: as §2
Haemophilus influenzae [24] = assay: Antimicrobial activity against nontypeable Haemophilus influenzae isolate 2019 expressing GFP isolated from patient with COPD assessed as decrease in established biofilm formation at 0.125 ug/mL treated for 4 days measured on day 2 to 4 using flow cell culture; assay type: functional, organism-based; in short: as §2
Haemophilus influenzae [25] = assay: Antimicrobial activity against azithromycin-resistant nontypeable Haemophilus influenzae isolate S34 assessed as inhibition of biofilm formation at >64 ug/mL; assay type: functional, organism-based
In short: (§3)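 Static-culture biofilm: mid-log-phase bacteria in BHI broth with 10 μg/ml hemin and 10 μg/ml NAD, azithromycin 0.06 to 64 μg/ml, flat-bottom polystyrene 96-well plates, 37°C. Planktonic growth read hourly as A490 over the first 7 h. Biomass at the air-liquid interface stained with crystal violet at 24 h, same wells. Representative data, n = 3.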

Haemophilus influenzae [26] = assay: Antimicrobial activity against azithromycin-resistant nontypeable Haemophilus influenzae isolate S43 assessed as inhibition of biofilm formation at >64 ug/mL; assay type: functional, organism-based; in short: as §3
Haemophilus influenzae [27] = assay: Antimicrobial activity against azithromycin-resistant nontypeable Haemophilus influenzae isolate S44 assessed as inhibition of biofilm formation at >64 ug/mL; assay type: functional, organism-based; in short: as §3
Haemophilus influenzae [28] = assay: Antimicrobial activity against azithromycin-resistant nontypeable Haemophilus influenzae isolate S61 assessed as inhibition of biofilm formation at >64 ug/mL; assay type: functional, organism-based; in short: as §3
Haemophilus influenzae [29] = assay: Antimicrobial activity against nontypeable Haemophilus influenzae isolate 2019 expressing GFP isolated from patient with COPD assessed as inhibition of biofilm formation at 0.25 ug/ml after 7 hrs using crystal violet; assay type: functional, organism-based
Haemophilus influenzae [30] = assay: Antimicrobial activity against azithromycin-resistant nontypeable Haemophilus influenzae isolate S52 assessed as inhibition of biofilm formation at 8 ug/mL after 7 hrs using crystal violet; assay type: functional, organism-based
Haemophilus influenzae [31] = assay: Antimicrobial activity against azithromycin-resistant nontypeable Haemophilus influenzae isolate S53 assessed as inhibition of biofilm formation at 16 ug/mL after 7 hrs using crystal violet; assay type: functional, organism-based
Haemophilus influenzae [32] = assay: Antimicrobial activity against azithromycin-resistant nontypeable Haemophilus influenzae isolate S57 assessed as inhibition of biofilm formation at 64 ug/mL after 7 hrs using crystal violet; assay type: functional, organism-based
Haemophilus influenzae [33] = assay: Antimicrobial activity against nontypeable Haemophilus influenzae isolate 2019 expressing GFP isolated from patient with COPD assessed as viability at 0.125 ug/mL after 2 days using flow cell culture; assay type: functional, organism-based
In short: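 Flow-cell biofilms of GFP-expressing strain 2019 grown 2 days with or without 0.125 μg/ml antibiotic, then stained with propidium iodide for 15 min.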

Haemophilus influenzae [34] = assay: Antimicrobial activity against nontypeable Haemophilus influenzae isolate 2019 expressing GFP isolated from patient with COPD assessed as viability at 0.125 ug/mL incubated for 2 days measured on day 4 using flow cell culture; assay type: functional, organism-based

GENTAMICIN
Activity (Haemophilus influenzae [1]): 51 min
Activity (Haemophilus influenzae [2]): Active
MIC (Haemophilus influenzae [3]): 2 µg/mL
Activity (Haemophilus influenzae [4]): Active
Activity (Haemophilus influenzae [5]): Active
Activity (Haemophilus influenzae [6]): Active
Activity (Haemophilus influenzae [7]): Active
Activity (Haemophilus influenzae [8]): inactive
Activity (Haemophilus influenzae [9]): inactive
Activity (Haemophilus influenzae [10]): inactive
Activity (Haemophilus influenzae [11]): inactive
Activity (Haemophilus influenzae [12]): Dose-dependent effect

CC[C@H]1OC(=O)[C@H](C)[C@@H](O[C@H]2C[C@@](C)(OC)[C@@H](O)[C@H](C)O2)[C@H](C)[C@@H](O[C@@H]2O[C@H](C)C[C@H](N(C)C)[C@H]2O)[C@](C)(O)C[C@@H](C)C(=O)[C@H](C)[C@@H](O)[C@]1(C)O
Activity (Haemophilus influenzae [4]): inactive

CC[C@H]1OC(=O)[C@H](C)[C@@H](O[C@H]2C[C@@](C)(OC)[C@@H](O)[C@H](C)O2)[C@H](C)[C@@H](O[C@@H]2O[C@H](C)C[C@H](N(C)C)[C@H]2O)[C@](C)(O)C[C@@H](C)CN(C)[C@H](C)[C@@H](O)[C@]1(C)O [AZITHROMYCIN]
Activity (Haemophilus influenzae [13]): 44 min
Activity (Haemophilus influenzae [14]): inactive
MIC (Haemophilus influenzae [15]): 0.5 µg/mL (≈ 0.668 µM)
Activity (Haemophilus influenzae [16]): Active
Activity (Haemophilus influenzae [17]): Active
Activity (Haemophilus influenzae [18]): Active
Activity (Haemophilus influenzae [19]): Active
Activity (Haemophilus influenzae [20]): Active
Activity (Haemophilus influenzae [21]): inactive
Activity (Haemophilus influenzae [22]): inactive
Activity (Haemophilus influenzae [23]): Active
Activity (Haemophilus influenzae [24]): Active
Activity (Haemophilus influenzae [25]): Active
Activity (Haemophilus influenzae [26]): Active
Activity (Haemophilus influenzae [27]): Active
Activity (Haemophilus influenzae [28]): Active
Activity (Haemophilus influenzae [29]): Active
Activity (Haemophilus influenzae [30]): Active
Activity (Haemophilus influenzae [31]): Active
Activity (Haemophilus influenzae [32]): Active
Activity (Haemophilus influenzae [33]): inactive
Activity (Haemophilus influenzae [34]): inactive
